In the library only some 2.2% were active in any assay of this set; here they are far more common.
Mot1-301 SUMO: SUMOylation pathway inhibition by Mot1-301 growth rescue. S. cerevisiae Mot1-301 growth rescue, ATP luminescence, 38.5C; percent above DMSO median, 100 means doubled. AID 2716. growth rescue, % at 18.8 µM. 320,000 tested, 1% active;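 active = every valid replicate shows activation above 250% relative to neutral control wells; inactive = the rest, any valid replicate at or below 250%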;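 note: OY570 slx delta 5 strain wells were the positive control but not used for scaling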
Cneo AK release: causes C. neoformans cell lysis; adenylate kinase release luminescence, 4 h; normalised: neutral wells 0, clomiphene wells 100; lysis activity, % at 15 µM; 360,000 tested, 0.2% active; AID 651654;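 active = mean lysis activity across replicates of at least 80%, whatever share of replicates individually reach that level; inactive = mean lysis activity below 80%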
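Material: C. neoformans cells | Amount: Yeast cell density of 5 × 10^6 cells/mL | Medium: Fresh YPD growth medium | Dosing: Single dose | Times: Static 4 h at 37 °C with compound, 1 h detection | Detection: AK luminescence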
Yeast superoxide: yeast age-related superoxide inhibition as caloric restriction mimetic. superoxide response (% of plate mean), % at 10 µM. 330,000 tested, 0.18% active. S. cerevisiae aged cells, superoxide DHE fluorescence; active compounds read low;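 active = superoxide response under a set limit, about three screen SD below normal, cut at about 65% in these data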;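 note: yeast aged for seven days with compound at 30 °C before DHE staining; 100% = average MFI of all compound-treated wells on the plate with controls excluded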
PglD inh: inhibitors of Campylobacter jejuni PglD acetyltransferase; 360,000 tested, 0.098% active; purified PglD enzyme, DTNB colorimetric CoA detection; AID 602405; inhibition, % at 12.5 µM; in the data active = inhibition above about 16%, passing the limit was not always enough
Ecoli rRNA inh: inhibitors of bacterial rRNA selective over humanized ribosomes; E. coli WT GFP vs humanized-ribosome RFP mutants, fluorescence, 24 h; active compounds read low; DMSO median 0, no signal -100; 350,000 tested, 1.6% active; GFP signal change (wild-type ribosome), % (test concentration not listed);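 active = significant combined selectivity score with lowered wild-type GFP, culture density cut under 30%, mutant RFP and density less affected; inactive = any of these conditions unmet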
Mot1 SUMO dose: yeast SUMO pathway inhibition in dose response | S. cerevisiae Mot1-301 galactose growth, ATP luminescence, 24 h; -100 = growth of slx-deleted rescue strain | 2,300 tested, under 10 active | AID 493004 | growth activity, percent, % at 42 µM | shares compounds with Mot1-301 SUMO;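 active = Signal drops as the depositor expects, and the fitted half-maximal dose is no more than ten times the top valid tested dose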;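 note: more negative values mean stronger growth rescue toward the control strain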
Numbers without * were called inactive; x = no result given; + = active, no number; [ ] = another dose, or the depositor's remark.

SMILES	Mot1-301 SUMO	Cneo AK release	Yeast superoxide	PglD inh	Ecoli rRNA inh	Mot1 SUMO dose
O=C(NN=Cc1ccc(F)cc1)c1ccccc1NS(=O)(=O)c1cccs1	-11	2	103	-3	-12	x
CN(C)c1ccc(CN(Cc2ccco2)C(=O)c2ccco2)cc1	366*	1	82	-3	-8	0
CCN(CC)c1ccc(C=C2SC(=S)NC2=O)cc1	x	x	x	x	-12	x
CCNC(=O)/C(C#N)=C/c1c(N2CCCCCC2)nc2ccccn2c1=O	748*	-2	104	-5	9	0
CCC(C)(C)NC(=O)C(c1ccc(C)cc1)N(CC1CCCO1)C(=O)CNC(=O)c1cccs1 (stereo not given)	688*	0	103	2	x	0
C[C@@H]1CN([C@@H](C)CO)C(=O)c2cc(NS(=O)(=O)c3ccccc3)ccc2O[C@H]1CN(C)C	x	5	x	-11	4	x
NCCOc1ccccc1-c1ccccc1	-11	2	92	1	x	x
CCOC(=O)C1=CCN(S(=O)(=O)c2cccc(Cl)c2)C1c1ccc(C)cc1 (stereo not given)	x	-1	x	2	-9	x
c1ccc2c(C[C@@H]3CNCCN3CCCCC3CCCCC3)cccc2c1	402*	5	94	2	-7	-3
C[C@@H]1CN([C@@H](C)CO)C(=O)c2cccc(NC(=O)CCCCCC(=O)Nc3ccccc3N)c2O[C@@H]1CN(C)C(=O)Nc1ccc2c(c1)OCO2	x	x	x	x	1	x
COC(=O)C1C(c2ccc(OC)c(OC)c2)NC(c2ccc(OC)c(OC)c2)C(C(=O)OC)S1(=O)=O (stereo not given)	520*	x	88	x	15	0
O=C(/C=C/NNC(=O)c1ccc(Br)cc1)c1ccccc1	399*	2	106	-4	x	1
Cc1ccc(-n2nc3c(=O)n(CCCC(=O)NCc4cccc(F)c4)nc(C)c3c2C)cc1	597*	4	100	12	4	0
CC(=O)Nc1cccc(NC(=S)Nc2ccc(F)cc2F)c1	605*	x	93	x	15	0
CC(C)(C)NC(=O)CC1C(=O)NCCN1Cc1c(F)cccc1Cl (stereo not given)	836*	x	108	x	16	1
C[C@@H]1CCCCO[C@H](CN(C)C(=O)c2ccncc2)[C@@H](C)CN([C@@H](C)CO)C(=O)c2cc(NC(=O)Cc3ccccc3)ccc2O1	x	0	x	-2	-3	x
CN(C)C(/C=C/Nc1cccc(Br)c1)=C(C#N)C#N	433*	x	101	x	2	1
CCCOc1ccc(/C=C2\SC(=S)N(CC3CCCO3)C2=O)cc1 (stereo not given)	14	x	105	x	x	x
CC1=Nc2ccc(C)cc2N(Cc2ccccc2)C(=O)C1	629*	0	92	2	7	0
CCC(=O)c1c[nH]c(C(=O)NCCCn2ccnc2)c1	+	-4	110	4	x	0
Cc1c(C(=O)Oc2ccc(Cl)cc2)n(C)oc1=O	-12	x	98	x	13	x
CO[C@H]1CN(C)C(=O)c2ccc(NC(=O)Cc3ccccc3)cc2OC[C@@H](C)N(C(C)=O)C[C@@H]1C	x	-4	x	2	1	x
C[C@H](CO)N1C[C@H](C)[C@@H](CN(C)C(=O)CN(C)C)Oc2cc(C3=CCCC3)ccc2S1(=O)=O	x	-1	x	1	7	x
COc1ccccc1NC(NC(=O)c1ccco1)C(=O)c1ccccc1 (stereo not given)	839*	-1	104	-1	-5	0
Nc1ccc(Oc2ccccc2-c2ccccc2)cc1	446*	1	87	9	-47	1
SMILES	Mot1-301 SUMO	Cneo AK release	Yeast superoxide	PglD inh	Ecoli rRNA inh	Mot1 SUMO dose
O=C(N[C@@H]1CC[C@@H](CCNS(=O)(=O)c2ccc(Cl)cc2)O[C@H]1CO)c1cccc(F)c1	x	-3	x	8	-3	x
COc1ccccc1NS(=O)(=O)c1cc(NC(=O)CCC(=O)c2cccs2)ccc1Cl	-14	3	98	4	-16	x
C[C@@H]1CN([C@H](C)CO)C(=O)c2cc(NC(=O)Cc3cn(C)c4ccccc34)ccc2O[C@@H]1CN(C)CC1CCCCC1	x	4	x	-1	2	x
CN(C(=O)CSc1nnc(-c2cccc(F)c2)n1N)C1CCS(=O)(=O)C1 (stereo not given)	401*	x	107	x	32	0
C[C@@H]1CCCCO[C@H](CN(C)S(=O)(=O)c2ccc(Cl)cc2)[C@H](C)CN([C@H](C)CO)C(=O)c2cc(N(C)C)ccc2O1	x	-1	x	1	-7	x
COc1ccccc1CC(=O)N1CCN(S(=O)(=O)c2ccccc2)CC1	383*	0	105	5	13	0
S=C(NCCc1ccccc1)Nc1ccccc1Cl	530*	9	98	3	x	0
COc1ccccc1CN1C(=O)CN(C2CCCCCC2)C(=O)C1c1ccc(F)cc1 (stereo not given)	-10	3	115	-7	x	x
CCN(CC)CC(=O)Nc1cccc(S(=O)(=O)N2CCCC2)c1	-10	-2	111	-6	2	x
C[C@@H]1CN([C@@H](C)CO)C(=O)c2cc(-c3ccc(F)cc3)cnc2O[C@H]1CN(C)CC1CCCC1	x	-2	x	-1	8	x
Cc1nn(C)c(Cl)c1CN1CCN(CCC(C)C)C(CCO)C1 (stereo not given)	+	6	106	-1	13	0
Cc1n[nH]c(=O)nc1NCc1ccc(Cl)cc1	627*	2	113	-4	x	0
C[C@@H]1CN([C@@H](C)CO)C(=O)c2cccc(NS(=O)(=O)c3cccs3)c2O[C@@H]1CN(C)S(=O)(=O)c1cccs1	x	-2	x	-4	-11	x
Cc1nc(NCCN2CCOCC2)c2nnn(Cc3c(F)cccc3Cl)c2n1	629*	1	106	-4	x	0
O=C(C[C@H]1C[C@H]2c3cc(NC(=O)c4ccc5c(c4)OCO5)ccc3O[C@H]2[C@@H](CO)O1)NCc1cccnc1	x	-5	x	-2	-3	x
CO[C@H]1CN(C)C(=O)c2cc(NC(=O)CC(F)(F)F)ccc2OC[C@H](C)N(CCC(F)(F)F)C[C@@H]1C	x	1	x	2	0	x
Cc1nc2ccc(S(=O)(=O)NC(CC(C)C)C(=O)O)cc2s1 (stereo not given)	+	2	96	-5	x	0
Cc1cc(C)cc(OCC(=O)NC2CCCc3ccccc32)c1 (stereo not given)	461*	x	95	x	x	0
CN(CP(=O)(O)C(O)c1ccccc1)S(C)(=O)=O (stereo not given)	935*	3	97	-2	x	0
CNc1nc(Cl)nc2c1ncn2-c1ccccc1	x	-1	x	2	6	x
